In PubChem BioAssay AID493091 (Sanford-Burnham Center for Chemical Genomics, 2011):
Hit rate of the full screen: of about 340,000 compounds, about 3,000 (0.88%) were called active. This excerpt belongs to a sample that is enriched for actives. A number with no mark means an inactive call.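 Rule for the calls: active = inhibition above about 50% at 20 µM (limit read from the data); inactive = the rest.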

These compounds were tested against Carboxy-terminal domain RNA polymerase II polypeptide A small phosphatase 1 (Homo sapiens) (UniProt Q9GZU7) (assay: Scp-1 phosphatase inhibitors, primary screen, biochemical, colorimetric, uHTS (AID 493091;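 note: plate controls were DMSO wells with enzyme for no effect and wells lacking enzyme for full effect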)). Details: Recombinant Scp1, phosphopeptide, malachite green phosphate absorbance; at 20 µM; active compounds read high.
Sequence of Carboxy-terminal domain RNA polymerase II polypeptide A small phosphatase 1 (Homo sapiens) (Q9GZU7 76-261 limits assumed): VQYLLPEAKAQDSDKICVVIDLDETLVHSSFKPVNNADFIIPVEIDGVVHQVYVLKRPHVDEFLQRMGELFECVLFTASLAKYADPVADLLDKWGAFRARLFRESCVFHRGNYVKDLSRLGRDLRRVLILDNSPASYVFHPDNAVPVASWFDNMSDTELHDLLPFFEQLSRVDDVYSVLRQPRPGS
Procedure, shortened: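 Material – SCP-1 phosphatase catalytic domain, residues 76-261 · Buffer or medium – Acidic Tris acetate buffer with magnesium and detergent · Also added – Phospho 17-mer peptide substrate · Compound – single 20 µM dose, 1% DMSO · Times – 45 min room-temperature reaction, 5 min colour, 30 min stabiliser · Technique – Phosphate-binding colour reagent, absorbance read at 630 nm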

| Structure (SMILES) | inhibition |
| --- | --- |
| Cc1c(Cl)cnc(NC(=O)COC(=O)c2ccc(S(=O)(=O)NCc3ccco3)cc2)c1Cl | 61.6% (active) |
| CCOC(=O)c1cccc(NC(=O)c2ccc(F)cc2F)c1 | -7.13% |
| C[C@@H]1CN([C@H](C)CO)C(=O)c2cc(NC(=O)NC3CCCCC3)ccc2O[C@H]1CN(C)S(C)(=O)=O | -8.19% |
| CCOC(=O)C1CCCN(C(=O)CN(c2ccc(OC)cc2)S(=O)(=O)c2c(C)noc2C)C1 (centres undefined) | 57.4% (active) |
| COc1ccc(C2C3=C(OC(C)=O)c4ccccc4C3=Nc3c2c(=O)n(C)c(=O)n3C)cc1 (centres undefined) | -10.3% |
| CS(=O)(=O)C1=NN2C(=N)/C(=C\c3ccc(OCCOc4ccccc4)cc3)C(=O)N=C2S1 | 50.3% (active) |
| O=C(N/C(=C\c1ccc(F)cc1)C(=O)N1CCCCCC1)c1ccccc1 | -0.73% |
| Cc1ccc(NC(=O)CN(C)C(=O)c2ccc(Br)o2)cc1 | 1.38% |
| COc1ccc(N2CCN(C(=O)CSc3nnc4ncccn34)CC2)cc1 | -6.4% |
| NS(=O)(=O)c1cccc(NC(=O)COC(=O)/C=C/c2ccco2)c1 | 26.2% |
| O=C(N/N=C/c1ccco1)c1csc2c1CCCC2 | 0.11% |
| COCCCn1c(Cc2csc(Nc3cccc(Cl)c3)n2)nnc1SCC(=O)OC1CCCCC1 | 58.9% (active) |
| O=C(COc1ccc(-n2cnnn2)cc1)Nc1ccccc1Cl | 58.7% (active) |
| Cc1ccc(CCNC(=O)c2ccc3nc4ccccc4c(=O)n3c2)cc1 | 60.3% (active) |
| CC1CCN(C(=O)COC(=O)CCC(=O)c2cccs2)CC1 | 0.96% |
| COc1ccc(S(=O)(=O)N2CCN(C(=O)c3cc(C)oc3C)CC2)cc1 | -8.28% |
| Nc1nc(NCC(=O)O)nc(N2CCCCCC2)c1[N+](=O)[O-] | 6.19% |
| Cc1nn(-c2cc(Cl)ccc2N)c(=O)c2ccccc12 | 60.1% (active) |
| Cc1ccnc(-n2sc3ccccc3c2=O)n1 | 70.8% (active) |
| C=CCn1cnc2scc(-c3ccccc3)c2c1=O | -18.1% |
| C[C@H](NC(=O)C1CC(=O)N(c2ccc3c(c2)OCO3)C1)C(=O)NCc1ccco1 (some centres undefined) | -2.53% |
| CN(C)[C@@H]1C(=O)C(C(N)=O)=C(O)[C@@]2(O)C(=O)C3=C(O)c4c(O)ccc(Cl)c4[C@@H](O)[C@H]3C[C@@H]12 | -6.29% |
| O=C(CCNC(=O)c1ccccc1Cl)NCc1ccco1 | 18.8% |
| CCOc1cc(C2C(C(=O)OC(C)C)=C(C)NC3=C2C(=O)CCC3)cc([N+](=O)[O-])c1O (centres undefined) | -7.32% |

| Structure (SMILES) | inhibition |
| --- | --- |
| O=C(Nc1cccc(F)c1)[C@@H]1CCCN1 | 67.8% (active) |
| O=C(CCCOc1ccccc1)NNC(=O)c1ccc(Cl)cc1 | 0.5% |
| O=C(c1cc2c(s1)CCC2)N1CCN(c2ccccc2)CC1 | 51.2% (active) |
| C=CCC(Nc1ccccc1)c1cccc(OC)c1OC (centres undefined) | 0.9% |
| CSc1nc(-c2ccco2)nn1C(=O)c1ccccc1Cl | -10.4% |
| CCOC(=O)c1cnc(SCC(=O)NCc2ccco2)nc1N | -2.2% |
| Cc1cc(C)nc(NS(=O)(=O)c2ccc(N3C(=O)C4CCCCC4C3=O)cc2)n1 (centres undefined) | -3.6% |
| O=C(Nc1ccc(-c2ccc3nncn3n2)cc1)C1CCCCC1 | -12.9% |
| COc1ccccc1OCCCCCCN1CCN(C)CC1 | -4.32% |
| Oc1[nH]c2ccccc2c1N=Nc1c(F)c(F)c(F)c(F)c1F | -10.4% |
| O=C(Nc1cc2c3c(c1)CC(=O)N3CCC2)c1ccccc1F | -6.14% |
| CC(C)CNC(=O)COC(=O)/C=C/c1ccco1 | 22.6% |
| N#Cc1c(-c2cccs2)nc(SCC(=O)c2ccc(Br)cc2)[nH]c1=O | 64.9% (active) |
| O=C(CN1CCN(c2ccc(Cl)cc2)CC1)c1ccccc1 | 52% (active) |
| Cc1ccc(C)c(-c2nnc(NC(=O)CS(=O)(=O)c3ccccc3)o2)c1 | -3.82% |
| COc1ccc(C(=O)C2CCCN(Cc3cccn3-c3ccccn3)C2)c(C)c1 (centres undefined) | -4.92% |
| COc1ccccc1N(C)C(=O)c1cc(S(=O)(=O)N2CCc3ccccc32)cn1C | -4.84% |
| Cc1nnc(SCC(=O)Nc2ccc(S(=O)(=O)Nc3ccc(Cl)nn3)cc2)s1 | 79.2% (active) |
| CC1=CC(C)(C)N(C(=O)CSc2nnc(-c3ccccc3)o2)c2ccc(C)cc21 | -2.74% |
| O=C(Nc1nnc(SCc2ccccc2Cl)s1)c1cccc([N+](=O)[O-])c1 | -14% |
| CCOC(=O)c1sc(NC(=O)CSc2nc(C)cc(C(F)(F)F)n2)c(C#N)c1C | -3.8% |
| Cc1nnc(CN(C)Cc2cn[nH]c2-c2ccc(-c3ccccc3)cc2)o1 | -5.39% |
| COC(=O)c1ccc(SCc2ccccc2)nc1 | -6.97% |
| CC(C)OCC(O)CN1CCN(C(c2ccccc2)c2ccccc2)CC1 (centres undefined) | -1.8% |

| Structure (SMILES) | inhibition |
| --- | --- |
| Cc1cc(/C=C2/SC(=O)N(CC(=O)N3CCCC3)C2=O)c(C)n1C | -10.3% |
| CSCCC(NC(=O)c1ccco1)C(=O)OCC(=O)Nc1ncc(Cl)c(C)c1Cl (centres undefined) | 2.12% |
| Cc1ccc(CNC(=O)CCNC(=O)Cn2ccc3ccccc3c2=O)cc1 | -12.1% |
| O=C(c1ccc(S(=O)(=O)NCc2ccco2)cc1)N1CCN(c2ccccc2)CC1 | 22.5% |
| C/C=C\C=C\C(=O)N1CC2(CC(c3cccc(NC(=O)/C(C)=C\C)c3)=NO2)C[C@H]1C(N)=O (some centres undefined) | 34.8% |
| Cc1c([N+](=O)[O-])c(N)nn1C | 51% (active) |
| O=C(Oc1ccc(-c2nc(-c3ccccn3)no2)cc1)c1ccccc1 | 7.66% |
| Cc1ccc(C2(C)NC(=O)N(CC(=O)N3CC(=O)Nc4ccccc43)C2=O)cc1 (centres undefined) | -4.98% |
| COC(=O)c1cc(OC)c(OC)cc1NC(=O)C1CCCO1 (centres undefined) | -6.55% |
| S=C(NCCCc1ccccc1)Nc1ccc(Br)cc1 | -8.32% |
| CC(C)(C)C1CCc2c(sc3nc(SCC(N)=O)nc(N)c23)C1 (centres undefined) | 5.56% |
| CCOc1cc2[nH]c(=S)n(CCCN3CCCC3=O)c(=O)c2cc1OCC | -8.04% |
| N#Cc1ccc(C(=O)Nc2cccc3cccnc23)c(F)c1 | 100% (active) |
| Cc1ccc(C(=O)OCC(=O)NCc2ccc3c(c2)OCO3)s1 | -4.92% |
| N#C/C=C/N1CCN(Cc2ccc3c(c2)OCO3)CC1 | -12.3% |
| CCCn1nc(C(=O)NNC(=O)CCOc2ccccc2OCC)c2ccccc2c1=O | -1.1% |
| CNC1(c2nnnn2-c2c(C)cccc2C)CCOC(C)(C)C1 (centres undefined) | -10.7% |
| Cc1c(CCC(=O)O)c(=O)oc2cc(OCc3ccc(Br)cc3)ccc12 | 53.3% (active) |
| O=C(Nc1cccc(F)c1)c1cc(-c2ccco2)nc2ccccc12 | 57.4% (active) |
| CCOc1ccc(OCC)c(NC(=O)CN(C)S(=O)(=O)c2cccc3nsnc23)c1 | -5.95% |
| O=C(NN1C(=O)C2C3C=CC(O3)C2C1=O)c1ccncc1 (centres undefined) | 0.55% |
| COc1ccc(OC)c(NC(=O)Cc2cccs2)c1 | 14.5% |
| COc1ccc(Cl)cc1C=CC=NNC(=O)c1ccncc1 | 54.2% (active) |
| CCCCCN(C(=O)CCC(=O)OCC(=O)NC1CCC(C)CC1)c1c(N)n(CCCC)c(=O)[nH]c1=O (centres undefined) | 3.11% |

| Structure (SMILES) | inhibition |
| --- | --- |
| N#CC1=C(SCc2ccccc2)NC(=O)C(C#N)C12CCCC2 (centres undefined) | 68.9% (active) |
| Cc1ccc(OCCNC(=O)c2cccc(S(=O)(=O)N3CCN(Cc4ccccc4)CC3)c2)cc1 | -10.4% |
| CCS(=O)(=O)N1CCCC(C(=O)NCCCN(C)Cc2ccccc2)C1 (centres undefined) | -3.41% |
| C=CCn1cc(C(=O)NCc2ccc(Cl)cc2)c(=O)c2cc(S(=O)(=O)N(CC)CC)ccc21 | -4.15% |
| CCc1ccc(C2C(C#N)=C(N)N(N3CCOCC3)C3=C2C(=O)CC(C)(C)C3)s1 (centres undefined) | 8.56% |
| CC1=NN(C(=O)CCCc2ccccc2)C(O)(C(F)(F)F)C1 (centres undefined) | -2.98% |
| Cc1ccsc1C(=O)NNC(=O)COc1ccc(Br)cc1 | -2.35% |
| COc1ccccc1NC(=O)c1ccc(N2CC3CC(C2)c2cccc(=O)n2C3)c(NC(=O)c2cccnc2)c1 (centres undefined) | -3.99% |
| CCn1cc(C(=O)N2CCN(C3CCCCC3)CC2)c2cc(OC)c(OC)cc2c1=O | 0% |
| O=C(CNC(=O)c1cc2c(s1)CCC2)Nc1ccccc1Br | -7% |
| Cc1nnc(SCc2ccc(C(=O)c3ccc(Cl)cc3)o2)n1-c1ccccc1 | 7.29% |
| Clc1ccc(Cn2ncc3c(NCc4cccnc4)ncnc32)cc1 | 2.57% |
| COC(=O)c1ccc(S(=O)(=O)c2ccc(C(=O)OC)s2)s1 | -2.05% |
| CC12CCC(C(=O)N3CCN(c4ncccn4)CC3)(c3nc4ccccc4nc31)C2(C)C (centres undefined) | -9.3% |
| Cc1ccc2nc3c(cc(C(=O)NCCc4ccccc4)c(=N)n3CC3CCCO3)c(=O)n2c1 (centres undefined) | 1.78% |
| CC(C)(CNC(=O)CNC(=O)C1CCCCC1)N1CCOCC1 | -8.57% |
| CCC(C)NC(=O)N[C@@H](CCSC)C(=O)O (some centres undefined) | -4.53% |
| Cc1ccccc1NC(=O)CSC(=O)c1ccccc1 | -4.57% |
| O=C(N/N=C/c1ccco1)c1ccc(C(=O)N/N=C/c2ccco2)o1 | 83.9% (active) |
| CC(C)c1ccc(NC(=S)NNc2ccc(Cl)c(C(=O)O)c2)cc1 | 54.9% (active) |
| O=S1(=O)CC/C(=N\Nc2ccc(F)cc2)c2ccsc21 | -1.87% |
| CCOC(=O)C1CCN(C(=O)C2CCCN(S(=O)(=O)c3ccc(OC)c(Cl)c3)C2)CC1 (centres undefined) | -4.52% |
